Data reported in ChEMBL document CHEMBL2321814, “Sulfocoumarins (1,2-benzoxathiine-2,2-dioxides): a class of potent and isoform-selective inhibitors of tumor-associated carbonic anhydrases” (J Med Chem, 2013).
Calls of active or inactive are those of the source. No cut-off for these calls is given here.

Tests used:
Carbonic anhydrase 9 [1] = target: T1, Carbonic anhydrase 9 (Homo sapiens, UniProt Q16790); assay: Inhibition of human recombinant transmembrane CA9 catalytic domain after 15 mins by stopped-flow CO2 hydration method
Summary of the method: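 Recombinant CA IX catalytic domain was preincubated with inhibitor for 15 min at room temperature. CO2 hydration was followed by stopped-flow with phenol red (0.2 mM, 557 nm) in 20 mM Hepes pH 7.5 with 20 mM Na2SO4, CO2 1.7–17 mM. Initial rates came from at least six traces of the first 5–10% of reaction, minus uncatalyzed rates. Inhibitor dilutions went down to 0.01 nM in water.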

Carbonic anhydrase 9 [2] = target: T1, Carbonic anhydrase 9
Carbonic anhydrase 2 [3] = target: Carbonic anhydrase 2 (Homo sapiens, UniProt P00918); assay: Inhibition of full length human recombinant CA2 cytosolic isoform after 6 hrs by stopped-flow CO2 hydration method
Carbonic anhydrase 1 = Carbonic anhydrase 1 (Homo sapiens, UniProt P00915); assay: Inhibition of full length human recombinant CA1 cytosolic isoform after 6 hrs by stopped-flow CO2 hydration method
Carbonic anhydrase 2 [4] = target: Carbonic anhydrase 2 (Homo sapiens, UniProt P00918, A65S/N67Q); assay: Inhibition of human CA2 Ala65Ser and Asn67Gln double mutant expressed in Escherichia coli strain BL21 (DE3) after 6 hrs by stopped-flow CO2 hydration method
Summary of the method: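 CA II mutant mimicking the CA IX active site was expressed in E. coli BL21(DE3), IPTG-induced, and purified by His-trap, gel filtration and Mono-Q. Enzyme and inhibitor were preincubated 6 h at 4 °C. Stopped-flow CO2 hydration used phenol red (0.2 mM, 557 nm), 20 mM Hepes pH 7.5, 20 mM Na2SO4 and CO2 1.7–17 mM, with uncatalyzed rates subtracted. Three assays were run.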

Chain of Carbonic anhydrase 1 (P00915 whole entry, canonical isoform): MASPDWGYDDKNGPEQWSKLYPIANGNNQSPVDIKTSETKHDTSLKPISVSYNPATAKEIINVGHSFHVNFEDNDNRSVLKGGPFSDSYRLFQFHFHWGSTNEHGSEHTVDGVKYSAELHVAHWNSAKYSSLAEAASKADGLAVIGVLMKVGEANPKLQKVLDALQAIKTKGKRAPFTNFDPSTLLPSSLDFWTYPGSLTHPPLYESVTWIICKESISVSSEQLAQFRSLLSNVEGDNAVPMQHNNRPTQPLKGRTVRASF

O=S1(=O)C=Cc2c(ccc3ccccc23)O1
inhibition (Carbonic anhydrase 9 [1]): inactive
Ki (Carbonic anhydrase 9 [2]): 375 nM
Ki (Carbonic anhydrase 2 [3]): > 100000 nM
Ki (Carbonic anhydrase 1): > 100000 nM

O=S1(=O)C=Cc2cc(-n3cc(-c4ccc(OC(F)(F)F)cc4)nn3)ccc2O1
inhibition (Carbonic anhydrase 9 [1]): inactive
Ki (Carbonic anhydrase 9 [2]): 74 nM

O=S1(=O)C=Cc2cc(Br)ccc2O1
inhibition (Carbonic anhydrase 9 [1]): inactive
Ki (Carbonic anhydrase 2 [4]): 930 nM
Ki (Carbonic anhydrase 9 [2]): 6830 nM
Ki (Carbonic anhydrase 2 [3]): > 100000 nM
Ki (Carbonic anhydrase 1): > 100000 nM

CCOC(=O)c1cn(-c2ccc3c(c2)C=CS(=O)(=O)O3)nn1
inhibition (Carbonic anhydrase 9 [1]): inactive
Ki (Carbonic anhydrase 9 [2]): 86 nM

C[Si](C)(C)c1cn(-c2ccc3c(c2)C=CS(=O)(=O)O3)nn1
inhibition (Carbonic anhydrase 9 [1]): inactive
Ki (Carbonic anhydrase 9 [2]): 60 nM

O=S1(=O)C=Cc2cc(Cl)cc(Cl)c2O1
inhibition (Carbonic anhydrase 9 [1]): inactive
Ki (Carbonic anhydrase 9 [2]): 3260 nM
Ki (Carbonic anhydrase 2 [3]): > 100000 nM
Ki (Carbonic anhydrase 1): > 100000 nM

O=c1ccc2ccccc2o1
inhibition (Carbonic anhydrase 9 [1]): inactive

COC(=O)c1cn(-c2ccc3c(c2)C=CS(=O)(=O)O3)nn1
inhibition (Carbonic anhydrase 9 [1]): inactive
Ki (Carbonic anhydrase 9 [2]): 950 nM

CCN(CC)Cc1cn(-c2ccc3c(c2)C=CS(=O)(=O)O3)nn1
inhibition (Carbonic anhydrase 9 [1]): inactive
Ki (Carbonic anhydrase 9 [2]): 25 nM

COc1ccc(-c2cn(-c3ccc4c(c3)C=CS(=O)(=O)O4)nn2)cc1
inhibition (Carbonic anhydrase 9 [1]): inactive
Ki (Carbonic anhydrase 9 [2]): 18 nM

O=[N+]([O-])c1ccc2c(c1)C=CS(=O)(=O)O2
inhibition (Carbonic anhydrase 9 [1]): inactive
Ki (Carbonic anhydrase 9 [2]): 3770 nM
Ki (Carbonic anhydrase 2 [3]): > 100000 nM

COc1cc2oc(=O)ccc2cc1[C@@H](O)CC(C)C
inhibition (Carbonic anhydrase 9 [1]): inactive

Nc1ccc2c(c1)C=CS(=O)(=O)O2
inhibition (Carbonic anhydrase 9 [1]): inactive
Ki (Carbonic anhydrase 9 [2]): 46 nM

COc1cccc(-c2cn(-c3ccc4c(c3)C=CS(=O)(=O)O4)nn2)c1
inhibition (Carbonic anhydrase 9 [1]): inactive
Ki (Carbonic anhydrase 9 [2]): 49 nM

O=S1(=O)C=Cc2cc(-n3cc(-c4ccccc4)nn3)ccc2O1
inhibition (Carbonic anhydrase 9 [1]): inactive
Ki (Carbonic anhydrase 9 [2]): 29 nM

O=S1(=O)C=Cc2cc(-n3cc(-c4cccc(C(F)(F)F)c4)nn3)ccc2O1
inhibition (Carbonic anhydrase 9 [1]): inactive
Ki (Carbonic anhydrase 9 [2]): 48 nM

O=S1(=O)C=Cc2cc(OCc3ccccc3)ccc2O1
inhibition (Carbonic anhydrase 9 [1]): inactive
Ki (Carbonic anhydrase 2 [4]): 2370 nM
Ki (Carbonic anhydrase 9 [2]): 275 nM
Ki (Carbonic anhydrase 2 [3]): > 100000 nM

O=S1(=O)C=Cc2cc(O)ccc2O1
inhibition (Carbonic anhydrase 9 [1]): inactive
Ki (Carbonic anhydrase 2 [4]): 800 nM
Ki (Carbonic anhydrase 9 [2]): 300 nM
Ki (Carbonic anhydrase 2 [3]): > 100000 nM

O=S1(=O)C=Cc2cc(-n3cc(CO)nn3)ccc2O1
inhibition (Carbonic anhydrase 9 [1]): inactive
Ki (Carbonic anhydrase 9 [2]): 58 nM
